Experimental data taken from ChEMBL document CHEMBL1137710, “Synthesis and in vitro antitumor activity of new quinoxaline derivatives” (2009).

Key:
Assay type in all cases: functional
T47D = test: Growth inhibition of human T47D cells after 48 hrs by sulforhodamine B assay
Summary of the method: (§1)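 Run in the NCI 60-human-tumour-cell-line panel, tested over a 5-log dose range. Dose–response curves gave three values per cell line, each as a log10 molar concentration: GI50 (50% inhibition of net cell growth), TGI (total inhibition of net growth) and LC50 (50% net cell death). The mean graph midpoint is the arithmetic mean over all lines, with insensitive lines entered at the highest concentration tested.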

OVCAR-3 = test: Growth inhibition of human OVCAR-3 cells after 48 hrs by sulforhodamine B assay; conditions: OVCAR-3, 48 h
Summary of the method: (§2)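 NCI 60-human-tumor-cell-line panel, with compounds tested over a 5-log dose range. Values are taken from dose-response curves as log10 molar concentrations: GI50 is 50% net growth inhibition, TGI is total growth inhibition, and LC50 is 50% net cell death.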

NCI-H226 = test: Growth inhibition of human NCI-H226 cells after 48 hrs by sulforhodamine B assay; conditions: NCI-H226, 48 h; summary of the method: as §2
SK-MEL-2 = test: Growth inhibition of human SK-MEL-2 cells after 48 hrs by sulforhodamine B assay; conditions: SK-MEL-2, 48 h; summary of the method: as §2
UO-31 = test: Growth inhibition of human UO31 cells after 48 hrs by sulforhodamine B assay; conditions: UO-31, 48 h; summary of the method: as §1
HOP-62 = test: Growth inhibition of human HOP62 cells after 48 hrs by sulforhodamine B assay; conditions: HOP-62, 48 h; summary of the method: as §2
MCF7 = test: Growth inhibition of human MCF7 cells after 48 hrs by sulforhodamine B assay; conditions: MCF7, 48 h; summary of the method: as §2
SK-OV-3 = test: Growth inhibition of human SKOV3 cells after 48 hrs by sulforhodamine B assay; conditions: SK-OV-3, 48 h; summary of the method: as §2
HCT-15 = test: Growth inhibition of human HCT15 cells after 48 hrs by sulforhodamine B assay; conditions: HCT-15, 48 h; summary of the method: as §2
SF-268 = test: Anticancer activity against human SF268 cells assessed as cell growth at 100 uM after 48 hrs by sulforhodamine B assay; conditions: SF-268, 48 h, read-out: Activity
Malme-3M = test: Growth inhibition of human MALME-3M cells after 48 hrs by sulforhodamine B assay; summary of the method: as §2
HT-29 = test: Growth inhibition of human HT-29 cells after 48 hrs by sulforhodamine B assay; conditions: HT-29, 48 h; summary of the method: as §2
SNB-75 = test: Growth inhibition of human SNB75 cells after 48 hrs by sulforhodamine B assay; conditions: SNB-75, 48 h; summary of the method: as §1
UACC-62 = test: Growth inhibition of human UACC62 cells after 48 hrs by sulforhodamine B assay; conditions: UACC-62, 48 h; summary of the method: as §1
[1] = Growth inhibition of human […] cells after 48 hrs by sulforhodamine B assay; summary of the method: as §2
NCI-H460 = test: Growth inhibition of human NCI-H460 cells after 48 hrs by sulforhodamine B assay; conditions: NCI-H460, 48 h; summary of the method: as §2
ACHN = test: Growth inhibition of human ACHN cells after 48 hrs by sulforhodamine B assay
NCI-H23 = test: Growth inhibition of human NCI-H23 cells after 48 hrs by sulforhodamine B assay; conditions: NCI-H23, 48 h; summary of the method: as §2
BT-549 = test: Growth inhibition of human BT549 cells after 48 hrs by sulforhodamine B assay; conditions: BT-549, 48 h; summary of the method: as §2
HOP-92 = test: Growth inhibition of human HOP92 cells after 48 hrs by sulforhodamine B assay; conditions: HOP-92, 48 h; summary of the method: as §2
SR = test: Growth inhibition of human SR cells after 48 hrs by sulforhodamine B assay; summary of the method: as §1
UACC-257 = test: Growth inhibition of human UACC257 cells after 48 hrs by sulforhodamine B assay; conditions: UACC-257, 48 h; summary of the method: as §1
CCRF-CEM = test: Growth inhibition of human CCRF-CEM cells after 48 hrs by sulforhodamine B assay; summary of the method: as §2
SNB-19 = test: Growth inhibition of human SNB19 cells after 48 hrs by sulforhodamine B assay; conditions: SNB-19, 48 h; summary of the method: as §1
SF-539 = test: Growth inhibition of human SF539 cells after 48 hrs by sulforhodamine B assay; conditions: SF-539, 48 h; summary of the method: as §2
EKVX = test: Growth inhibition of human EKVX cells after 48 hrs by sulforhodamine B assay; summary of the method: as §2
HL-60(TB) = test: Growth inhibition of human HL-60(TB) cells after 48 hrs by sulforhodamine B assay; conditions: HL-60, 48 h
Summary of the method: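 Tested only on compounds active in a three-line prescreen, in the NCI 60-human-tumour-cell-line panel over a 5-log dose range. Values come from dose–response curves as log10 molar GI50, the concentration inhibiting 50% net cell growth. Log10 TGI (total growth inhibition) and log10 LC50 (50% net cell death) were derived too. Mean graph midpoints include insensitive lines at the highest concentration tested.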

KM12 = test: Growth inhibition of human KM12 cells after 48 hrs by sulforhodamine B assay; conditions: KM12, 48 h; summary of the method: as §2
[2] = read-out: pLC50 (the source's name) (converted)

Compound: COc1ccc(CNc2nc3cc(N)cc(N)c3nc2-c2ccccc2)cc1OC
- GI50 (T47D): 4.47 µM
- CC50 (T47D; [2]): > 100 µM
- TGI (T47D; read-out: pTGI (converted)): > 100 µM
- GI50 (OVCAR-3): 1.32 µM
- CC50 (OVCAR-3; [2]): 8.51 µM
- TGI (OVCAR-3; read-out: pTGI (converted)): 3.31 µM
- GI50 (NCI-H226): 14.5 µM
- LC50 (NCI-H226): 64.6 µM
- TGI (NCI-H226; read-out: pTGI (converted)): 30.9 µM
- GI50 (SK-MEL-2): 8.71 µM
- CC50 (SK-MEL-2; [2]): > 100 µM
- TGI (SK-MEL-2; read-out: pTGI (converted)): 30.2 µM
- GI50 (UO-31): 13.5 µM
- CC50 (UO-31; [2]): > 100 µM
- TGI (UO-31; read-out: pTGI (converted)): 45.7 µM
- GI50 (HOP-62): 18.2 µM
- LC50 (HOP-62): 64.6 µM
- TGI (HOP-62; read-out: pTGI (converted)): 34.7 µM
- GI50 (MCF7): 25.7 µM
- CC50 (MCF7; [2]): > 100 µM
- TGI (MCF7; read-out: pTGI (converted)): > 100 µM
- GI50 (SK-OV-3): 21.9 µM
- CC50 (SK-OV-3; [2]): > 100 µM
- TGI (SK-OV-3; read-out: pTGI (converted)): 46.8 µM
- GI50 (HCT-15): 30.2 µM
- LC50 (HCT-15): > 100 µM
- TGI (HCT-15; read-out: pTGI (converted)): > 100 µM
- growth at 100 µM (SF-268): 47%
- GI50 (Malme-3M): 5.62 µM
- CC50 (Malme-3M; [2]): 47.9 µM
- TGI (Malme-3M; read-out: pTGI (converted)): 18.6 µM
- GI50 (HT-29): 1.86 µM
- LC50 (HT-29): > 100 µM
- TGI (HT-29; read-out: pTGI (converted)): 24.5 µM
- GI50 (SNB-75): 16.2 µM
- LC50 (SNB-75): 97.7 µM
- TGI (SNB-75; read-out: pTGI (converted)): 39.8 µM
- GI50 (UACC-62): 12.9 µM
- CC50 (UACC-62; [2]): 53.7 µM
- TGI (UACC-62; read-out: pTGI (converted)): 26.3 µM
- GI50 [1]: 2.14 µM
- LC50 [1]: > 100 µM
- TGI ([1]; read-out: pTGI (converted)): 7.24 µM
- GI50 (NCI-H460): 24 µM
- LC50 (50% net cell kill) (NCI-H460): > 100 µM
- TGI (NCI-H460; read-out: pTGI (converted)): 91.2 µM
- GI50 (ACHN): 13.8 µM
- CC50 (ACHN; [2]): 81.3 µM
- TGI (ACHN; read-out: pTGI (converted)): 33.1 µM
- GI50 (NCI-H23): 17 µM
- LC50 (50% net cell kill concentration) (NCI-H23): 91.2 µM
- TGI (NCI-H23; read-out: pTGI (converted)): 39.8 µM
- GI50 (BT-549): 13.5 µM
- CC50 (BT-549; [2]): 79.4 µM
- TGI (BT-549; read-out: pTGI (converted)): 32.4 µM
- GI50 (HOP-92): 13.5 µM
- LC50 (50% net cell death) (HOP-92): 66.1 µM
- TGI (HOP-92; read-out: pTGI (converted)): 29.5 µM
- GI50 (SR): 3.31 µM
- LC50 (concentration giving 50% net cell death) (SR): > 100 µM
- TGI (SR; read-out: pTGI (converted)): 18.2 µM
- GI50 (UACC-257): 12.9 µM
- CC50 (UACC-257; [2]): 55 µM
- TGI (UACC-257; read-out: pTGI (converted)): 26.9 µM
- GI50 (CCRF-CEM): 3.47 µM
- LC50 (CCRF-CEM): > 100 µM
- TGI (CCRF-CEM; read-out: pTGI (converted)): 70.8 µM
- GI50 (SNB-19): 25.7 µM
- LC50 (SNB-19): > 100 µM
- TGI (SNB-19; read-out: pTGI (converted)): > 100 µM
- GI50 (SF-539): 20 µM
- LC50 (SF-539): > 100 µM
- TGI (SF-539; read-out: pTGI (converted)): 45.7 µM
- GI50 (EKVX): 5.89 µM
- LC50 (50% net cell kill) (EKVX): > 100 µM
- TGI (EKVX; read-out: pTGI (converted)): 30.2 µM
- GI50 (HL-60(TB)): 3.16 µM
- LC50 (HL-60(TB)): > 100 µM
- TGI (HL-60(TB); read-out: pTGI (converted)): 81.3 µM
- GI50 (KM12): 13.2 µM
- LC50 (50% net cell kill) (KM12): 72.4 µM
- TGI (KM12; read-out: pTGI (converted)): 30.9 µM
